Source: PubChem
An excerpt weighted towards active compounds, which were near 1.9% of everything screened.
CHRM5 agonist = human M5 muscarinic receptor agonists, primary screen, CHO-K1 cells, Fluo-8 calcium fluorescence; Muscarinic acetylcholine receptor M5 (Homo sapiens), P08912; CHO-K1 hM5 cells; 0% DMSO wells, 100% maximal acetylcholine response; activation, % at 3 µM; 360,000 compounds, 0.19% hits; AID 624037, 2012;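 active = activation above the run's mean over test compounds plus 3 SD, cut at about 23% in these data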;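 note: signal is peak over basal fluorescence ratio across the kinetic read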
M4 antag = human M4 muscarinic receptor antagonists, primary screen, CHO cells, Fluo-8 calcium fluorescence; Muscarinic acetylcholine receptor M4 (Homo sapiens), P08173; CHO-hM4 cells, ACh EC80; inhibition, % at 3 µM; 360,000 compounds, 0.73% hits; AID 624125, 2012;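 active = inhibition above its plate's cutoff, the mean inhibition of sample wells plus 3 SD, cut at about 27% in these data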
Target sequence (P08173 whole entry, looked up): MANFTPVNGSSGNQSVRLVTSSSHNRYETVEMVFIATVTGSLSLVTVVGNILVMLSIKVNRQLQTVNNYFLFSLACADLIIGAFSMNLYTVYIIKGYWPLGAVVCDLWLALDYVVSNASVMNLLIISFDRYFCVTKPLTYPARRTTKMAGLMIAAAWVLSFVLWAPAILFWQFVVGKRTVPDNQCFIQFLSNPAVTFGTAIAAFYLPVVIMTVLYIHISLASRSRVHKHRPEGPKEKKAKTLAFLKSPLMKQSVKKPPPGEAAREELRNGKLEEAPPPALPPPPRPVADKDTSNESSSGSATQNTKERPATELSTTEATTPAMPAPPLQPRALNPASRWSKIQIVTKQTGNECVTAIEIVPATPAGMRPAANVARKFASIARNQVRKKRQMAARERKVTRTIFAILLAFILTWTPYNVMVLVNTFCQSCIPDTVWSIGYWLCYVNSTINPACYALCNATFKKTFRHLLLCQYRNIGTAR
CHRM4 PAM = human M4 muscarinic receptor positive allosteric modulators, primary screen, CHO-K1 cells, Fluo-8 calcium fluorescence; 360,000 compounds, 0.4% hits; activation, % at 3 µM; CHO-K1 hM4/Gqi5, ACh EC20; 0% = ACh EC20, 100% = maximal ACh; AID 624126, 2012;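 active = activation above its plate's cutoff, the mean activation of sample wells plus 3 SD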
CHRM5 antagonist = human M5 muscarinic receptor antagonists, primary screen, CHO cells, Fluo-8 calcium fluorescence; inhibition, % at 3 µM; Muscarinic acetylcholine receptor M5 (Homo sapiens), P08912; 360,000 compounds, 0.59% hits; AID 624040, 2012; CHO-hM5 cells, ACh EC80;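 active = inhibition above a per-plate cutoff, the mean of that plate's test compounds plus 3 SD, cut at about 27% in these data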
CHRM4 agonist = human M4 muscarinic receptor agonists, primary screen, CHO-K1 cells, Fluo-8 calcium fluorescence; Muscarinic acetylcholine receptor M4 (Homo sapiens), P08173; CHO-K1 hM4/Gqi5; vehicle 0%, full acetylcholine response 100%; 360,000 compounds, 0.14% hits; activation, % at 3 µM;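 active = activation above the run mean over all test wells plus 3 SD, cut at about 32% in these data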;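 note: peak over basal fluorescence ratio per well then scaled between controls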
M5 PAM = human M5 muscarinic receptor positive allosteric modulators, primary screen, CHO-K1 cells, Fluo-8 calcium fluorescence. CHO-K1 hM5, ACh EC20 PAM; 0% = ACh EC20, 100% = ACh EC100. 360,000 compounds, 0.3% hits. Muscarinic acetylcholine receptor M5 (Homo sapiens), P08912. activation, % at 3 µM;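 active = activation above the run cutoff, the mean activation of all test compounds plus 3 SD, cut at about 18% in these data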
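Probe or stimulus: acetylcholine, EC20 level; Assay system: human M5 receptor in CHO-K1 cells; Schedule: compound preincubation 140 s before EC20 acetylcholine addition; Technique: intracellular calcium via Fluo-8 fluorescence; Dosing: single-point, 3 µM nominal; Read-out basis: percent activation from peak-over-basal fluorescence ratio, scaled EC20-to-EC100 acetylcholine; Repeats: one well per compound, no replicates.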
Hits are given with their value; 0 = inactive.

SMILES	CHRM5 agonist	M4 antag	CHRM4 PAM	CHRM5 antagonist	CHRM4 agonist	M5 PAM
COc1ccc(-c2ccc(C(=O)NCc3ccc(F)c(F)c3)c3occc23)c(C)c1	0	0	0	0	0	0
COc1cccc(N2CCN(C(=O)c3cccn4c(=O)c5c(C)c(C)sc5nc34)CC2)c1	0	0	0	0	0	19
CCCNS(=O)(=O)c1cc2c(cc1Br)CCN2C(=O)CC	0	0	0	0	0	22.6
CC(C)CCOc1ccc(C(=O)NCC(c2ccco2)N(C)C)cc1 (stereo not drawn)	0	0	0	0	0	0
COc1ccc(C2(C)NC(=O)NC2=O)cc1OC (stereo not drawn)	0	0	0	0	0	0
COc1cccc(-c2cnc3c(NC=O)cc(-c4ccncc4)cn23)c1	0	0	0	0	0	0
C#Cc1cccc(Nc2nc(NCCOC)nc3ccsc23)c1	0	0	0	0	0	0
CC[C@H](C)[C@H](NC(=O)OCc1ccccc1)C(=O)OCC(=O)N1CCN(c2ccc(OC)cc2)CC1	0	0	0	0	0	0
C/C(=N\NC(=O)c1nn(C)c(C)c1Br)c1cccc(NC(=O)c2ccoc2C)c1	0	0	0	0	0	21.9
Cc1ccc(NC(=O)Cn2cc(C=O)c3ccccc32)cc1	0	0	0	0	0	0
Cc1ccc(C(=O)NC(=S)NNC(=O)c2ccccc2)cc1	40	0	0	0	87	0
COc1ccc(C2(C(=O)Nc3ccc(C)c(C)c3)CCOCC2)cc1	0	0	0	0	0	0
CN(C)c1cc[n+](CC(=O)Nc2ccc(Oc3ccccc3)cc2)cc1	0	43	0	0	0	0
Cc1ccc(-c2nc(C=Nc3cccc(C)c3)c(O)o2)cc1	0	0	0	0	0	18.3
CCCCSc1nc(NCc2ccco2)c2c3c(sc2n1)COC(C)(C)C3	0	0	0	0	0	0
O=C(NCCO[N+](=O)[O-])c1cccnc1	0	74	0	38	0	0
CCC(C)NC(=O)C1CCCN(c2nc(C)cc(OC)n2)C1 (stereo not drawn)	0	0	25	0	0	20
Cc1ccc(C(=O)NNC(=S)NC(=O)c2ccccc2)cc1	66	28	0	30	130	0
O=C(Cc1ccc(Cl)cc1)Nc1cccnc1	0	0	28	0	0	0
COc1cc(/C=C2\SC(=S)N(CCC(=O)Nc3cccc(O)c3)C2=O)cc(OC)c1OC	0	0	0	27	0	0
COc1cc(C2NC(=O)NC(O)(C(F)(F)F)C2C(=O)c2cccs2)ccc1O (stereo not drawn)	0	0	0	0	0	0
COc1ccc(/C=C(/NC(=O)c2ccco2)C(=O)NCc2ccco2)cc1OC	0	0	26	0	0	0
Cc1ccc(S(=O)(=O)N2CCCCC2c2cccnc2)c(C)c1C (stereo not drawn)	0	0	0	0	0	0
OC(CC#CCN1CCOCC1)(c1ccccc1)c1ccccc1	0	0	0	0	0	0
O=C(NCc1ccc(F)cc1)c1cccc2c1C(=O)c1ccc(N3CCC(Cc4ccccc4)CC3)cc1S2(=O)=O	0	0	0	0	0	0
CCCCCN1CC(=O)N2[C@@H](Cc3c([nH]c4ccccc34)C2(C)C)C1=O	0	0	0	0	0	0
CN(C)CCOC(=O)C1(c2ccccc2)CCOCC1	0	0	0	0	0	0
NC(=O)CC[C@H](NC(=O)c1ccc(F)cc1)C(=O)OCC(=O)Nc1ccc(N2CCOCC2)cc1	0	0	24.2	0	0	0
CCc1nnc(NC(=O)CSc2nncc(=O)n2N)s1	0	0	0	0	0	24
